Measured values of several laboratories.
Lines come from different studies, so protocols differ.
Target: Serine/threonine-protein kinase Nek3 (NEK3, Homo sapiens, UniProt P51956)
One construct used (P51956 1-506): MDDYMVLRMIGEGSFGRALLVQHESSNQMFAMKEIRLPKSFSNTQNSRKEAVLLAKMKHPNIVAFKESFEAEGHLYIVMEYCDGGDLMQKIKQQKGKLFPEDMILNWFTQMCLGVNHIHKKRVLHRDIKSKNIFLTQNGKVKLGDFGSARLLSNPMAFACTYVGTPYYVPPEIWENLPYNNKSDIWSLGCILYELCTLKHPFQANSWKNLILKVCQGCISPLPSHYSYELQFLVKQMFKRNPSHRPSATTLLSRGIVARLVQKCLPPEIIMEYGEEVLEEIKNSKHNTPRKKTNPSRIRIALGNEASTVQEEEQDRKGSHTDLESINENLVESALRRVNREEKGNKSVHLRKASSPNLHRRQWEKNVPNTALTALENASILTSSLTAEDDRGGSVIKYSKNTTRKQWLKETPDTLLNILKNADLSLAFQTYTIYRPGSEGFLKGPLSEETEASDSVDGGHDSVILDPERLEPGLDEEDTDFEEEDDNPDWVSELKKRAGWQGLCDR

O=C1Nc2ccc(Cl)cc2C1=Cc1cc(Cl)c(O)c(Cl)c1
remaining signal (cell-free assay; 0.5 µM): 94%

CS(=O)(=O)N1CCCC(NC(=O)[C@H](CCC2CCCCC2)NC(=O)c2ccc(CNC(=O)c3cnc4ccccn34)cc2)C1 (stereo partly drawn)
remaining binding (cell-free assay, competition with immobilised ligand; 0.1 µM): 100%

O=C(Nc1cnn(-c2csc(C(=O)NC3COC3)c2)c1)Nc1c(F)cccc1Cl
remaining activity (enzyme activity, inhibitor; 5 µM): 87.2%

Cn1nc(C(=O)NCc2ccc(C(=O)O)cc2)cc1-c1ccc2[nH]ccc2c1
remaining binding (cell-free assay, competition with immobilised ligand; 0.1 µM): 100%

CCN(CC)CCNC(=O)c1c(C)[nH]c(/C=C2\C(=O)Nc3ccc(F)cc32)c1C
remaining signal (cell-free assay; 0.5 µM): 91.6%

CCCOc1ccc(OC)c(F)c1C(=O)c1ccc(C(=O)N[C@@H]2CNC[C@H]2NC(=O)c2ccc3[nH]ncc3c2)cc1
remaining activity (enzyme activity, inhibitor; 10 µM): 101%

Cc1sc(C(=O)NC2COC2)cc1-n1cc(NC(=O)Nc2c(F)cccc2Cl)cn1
remaining activity (enzyme activity, inhibitor; 10 µM): 87.5%

CCN(CC)c1ccc(C2=NNC(=O)CC2C)cc1[N+](=O)[O-] (stereo not drawn)
remaining activity (enzyme activity, inhibitor; 10 µM): 90%

CN1CC(Oc2cnc(C#N)cc2-c2ccn3nc(NC(=O)C4CC4)cc3c2)C1
inhibition (enzyme activity, inhibitor; 1 µM): 12%

C[C@H](c1ccnc(Nc2nc3ccc(-c4cc(N(C)C)ncn4)cc3[nH]2)c1)N1CCN(C(=O)CC(F)(F)F)CC1
remaining binding (cell-free assay, competition with immobilised ligand; 0.1 µM): 100%

Cn1cnc(Br)c1C1=CN(c2ncnc3[nH]cnc23)CCS1
inhibition (enzyme activity, inhibitor, radiometric; 2 µM): 79.9%

Cc1ccc(Nc2nccc(N(C)c3ccc4c(C)n(C)nc4c3)n2)cc1S(N)(=O)=O
remaining activity (enzyme activity, inhibitor; 0.5 µM): 94.2%

CNC(=O)c1ccc(Nc2ncc(C(F)(F)F)c(NCc3nccnc3N(C)S(C)(=O)=O)n2)cc1
remaining binding (cell-free assay, competition with immobilised ligand; 0.1 µM): 100%

COc1cccc2c(NCc3ccccc3)nc(-n3c(N)nc4ccccc43)nc12
inhibition (target engagement in cells, inhibitor, chemoproteomics; 20 mM): 2.9%

CO[C@@H](C)c1c(Nc2ccc([C@@H](N(C)C(=O)C3CCS(=O)(=O)CC3)C(F)(F)F)cc2)cnc2cc(Cl)nn12
remaining binding (cell-free assay, competition with immobilised ligand; 1 µM): 61%

CCCS(=O)(=O)Nc1ccc(F)c(C(=O)c2c[nH]c3ncc(-c4ccc(Cl)cc4)cc23)c1F
inhibition (enzyme activity, inhibitor; 1 µM): < 10%

C[C@H](NC(=O)c1cnc2n1[C@](C)(Cc1ccc(C#N)cc1)C(=O)N2c1cc(Cl)c(F)c(Cl)c1)C(=O)NC1(c2ccccn2)CC1
remaining binding (cell-free assay, competition with immobilised ligand; 1 µM): 100%

CC(C)(C)c1nc2c(s1)c1nc(N)ncc1c1ccc(NS(=O)(=O)c3c(F)cccc3F)c(F)c12
remaining activity (enzyme activity, inhibitor, radiometric; 1 µM): 118%
